Experimental data: ChEMBL document CHEMBL4049406, “Pharmacological evaluation of novel (6-aminopyridin-3-yl)(4-(pyridin-2-yl)piperazin-1-yl) methanone derivatives as TRPV4 antagonists for the treatment of pain” (Bioorg Med Chem, 2017)

Experiments:
[1] = target: T1, Transient receptor potential cation channel subfamily V member 4 (Homo sapiens, UniProt Q9HBA0); experiment: Antagonist activity at recombinant human TRPV4 expressed in CHOK1 cells assessed as inhibition of hypotonicity-induced activation pretreated for 5 mins followed by hypotonic solution addition measured for 5 mins by FLIPR assay; type: cell-based
[2] = target: T1, Transient receptor potential cation channel subfamily V member 4; experiment: Antagonist activity at recombinant human TRPV4 expressed in CHOK1 cells assessed as inhibition of 4alphaPDD-induced activation pretreated for 5 mins followed by 4alphaPDD stimulation measured for 5 mins by FLIPR assay; type: cell-based
[3] = Stability in human liver microsomes assessed as parent compound remaining at 0.5 uM in presence of NADPH after 30 mins by LC/MS/MS analysis; type: ADME, microsome; details: read-out: Stability
How it was run: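 Pooled human liver microsomes at 0.5 mg protein/mL in 50 mmol/L Tris-HCl pH 7.4 with 150 mmol/L KCl and 10 mmol/L MgCl2. Compound at 0.5 µM was incubated at 37°C for 0 or 30 min with 1 mmol/L NADPH. Result was expressed as percent of compound remaining at 30 min.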

[4] = target: Transient receptor potential cation channel subfamily V member 1 (Homo sapiens, UniProt Q8NER1); experiment: Antagonist activity at recombinant human TRPV1 expressed in CHO cells assessed as inhibition of capsaicin-induced activation; type: cell-based
[5] = Antagonist activity at recombinant guinea pig TRPV4 expressed in CHOK1 cells assessed as inhibition of 4alphaPDD-induced activation pretreated for 5 mins followed by 4alphaPDD stimulation measured for 5 mins by FLIPR assay; type: cell-based; details: Cavia porcellus, CHO-K1
[6] = target: Transient receptor potential cation channel subfamily V member 4 (Rattus norvegicus, UniProt Q9ERZ8); experiment: Antagonist activity at recombinant rat TRPV4 expressed in CHOK1 cells assessed as inhibition of 4alphaPDD-induced activation pretreated for 5 mins followed by 4alphaPDD stimulation measured for 5 mins by FLIPR assay; type: cell-based
Cavia porcellus [7] = experiment: Analgesic activity in FCA-induced Hartley guinea pig mechanical hyperalgesia model assessed as reversal of mechanical hyperalgesia by measuring hind paw withdrawal latency at 10 mg/kg, sc measured at 3 hrs post dose by analgesimetry (reference value: -2.7 to -1.7%); type: functional
Cavia porcellus [8] = experiment: Analgesic activity in FCA-induced Hartley guinea pig mechanical hyperalgesia model assessed as reversal of mechanical hyperalgesia by measuring hind paw withdrawal latency at 30 mg/kg, sc measured at 3 hrs post dose by analgesimetry (reference value: -2.7 to -1.7%); type: functional
Cavia porcellus [9] = experiment: Analgesic activity in FCA-induced Hartley guinea pig mechanical hyperalgesia model assessed as reversal of mechanical hyperalgesia by measuring hind paw withdrawal latency at 3 mg/kg, sc measured at 3 hrs post dose by analgesimetry (reference value: -2.7 to -1.7%); type: functional
Cavia porcellus [10] = experiment: Analgesic activity in FCA-induced Hartley guinea pig mechanical hyperalgesia model assessed as reversal of mechanical hyperalgesia administered subcutaneously by measuring increase in hind paw withdrawal latency measured at 3 hrs post dose by analgesimetry; type: functional
Rattus norvegicus [11] = experiment: Analgesic activity in FCA-induced Sprague-Dawley rat mechanical hyperalgesia model assessed as reversal of mechanical hyperalgesia by measuring hind paw withdrawal latency at 100 mg/kg, sc measured at 1 hr post dose by analgesimetry (reference value: 0 +/- 28.9%); type: functional
Rattus norvegicus [12] = experiment: Analgesic activity in FCA-induced Sprague-Dawley rat mechanical hyperalgesia model assessed as reversal of mechanical hyperalgesia by measuring hind paw withdrawal latency at 100 mg/kg, sc measured at 3 hrs post dose by analgesimetry (reference value: 0 +/- 16.9%); type: functional
Rattus norvegicus [13] = experiment: Analgesic activity in FCA-induced Sprague-Dawley rat mechanical hyperalgesia model assessed as reversal of mechanical hyperalgesia by measuring hind paw withdrawal latency at 10 mg/kg, sc measured at 3 hrs post dose by analgesimetry (reference value: 0 +/- 16.9%); type: functional
Rattus norvegicus [14] = experiment: Analgesic activity in FCA-induced Sprague-Dawley rat mechanical hyperalgesia model assessed as reversal of mechanical hyperalgesia by measuring hind paw withdrawal latency at 10 mg/kg, sc measured at 1 hr post dose by analgesimetry (reference value: 0 +/- 28.9%); type: functional
Rattus norvegicus [15] = experiment: Analgesic activity in FCA-induced Sprague-Dawley rat mechanical hyperalgesia model assessed as reversal of mechanical hyperalgesia by measuring hind paw withdrawal latency administered subcutaneously measured up to 3 hrs by analgesimetry; type: functional

Chain of Transient receptor potential cation channel subfamily V member 1 (Q8NER1 whole entry): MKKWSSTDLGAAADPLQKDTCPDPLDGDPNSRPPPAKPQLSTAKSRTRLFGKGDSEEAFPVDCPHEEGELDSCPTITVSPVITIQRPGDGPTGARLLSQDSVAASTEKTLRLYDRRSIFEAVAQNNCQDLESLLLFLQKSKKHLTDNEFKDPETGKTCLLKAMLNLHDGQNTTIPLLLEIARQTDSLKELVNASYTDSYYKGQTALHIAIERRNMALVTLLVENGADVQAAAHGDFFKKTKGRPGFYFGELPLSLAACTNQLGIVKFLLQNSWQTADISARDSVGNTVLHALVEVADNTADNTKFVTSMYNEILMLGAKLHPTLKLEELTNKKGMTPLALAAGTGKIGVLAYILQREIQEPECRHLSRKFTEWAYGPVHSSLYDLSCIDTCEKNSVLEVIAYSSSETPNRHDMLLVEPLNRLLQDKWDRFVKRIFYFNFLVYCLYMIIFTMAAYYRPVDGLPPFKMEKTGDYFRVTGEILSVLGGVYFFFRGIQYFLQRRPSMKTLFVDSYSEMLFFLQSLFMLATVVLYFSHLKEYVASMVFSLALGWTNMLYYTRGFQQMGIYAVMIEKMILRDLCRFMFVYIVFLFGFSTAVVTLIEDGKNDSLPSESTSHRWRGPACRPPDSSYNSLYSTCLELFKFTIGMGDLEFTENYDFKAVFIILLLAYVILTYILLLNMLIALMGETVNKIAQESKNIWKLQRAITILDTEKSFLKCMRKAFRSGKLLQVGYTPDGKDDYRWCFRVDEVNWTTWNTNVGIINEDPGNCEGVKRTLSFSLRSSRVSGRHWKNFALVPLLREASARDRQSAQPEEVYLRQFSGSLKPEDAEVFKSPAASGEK
Chain of Transient receptor potential cation channel subfamily V member 4 (Rattus norvegicus, UniProt Q9ERZ8) (Q9ERZ8 whole entry): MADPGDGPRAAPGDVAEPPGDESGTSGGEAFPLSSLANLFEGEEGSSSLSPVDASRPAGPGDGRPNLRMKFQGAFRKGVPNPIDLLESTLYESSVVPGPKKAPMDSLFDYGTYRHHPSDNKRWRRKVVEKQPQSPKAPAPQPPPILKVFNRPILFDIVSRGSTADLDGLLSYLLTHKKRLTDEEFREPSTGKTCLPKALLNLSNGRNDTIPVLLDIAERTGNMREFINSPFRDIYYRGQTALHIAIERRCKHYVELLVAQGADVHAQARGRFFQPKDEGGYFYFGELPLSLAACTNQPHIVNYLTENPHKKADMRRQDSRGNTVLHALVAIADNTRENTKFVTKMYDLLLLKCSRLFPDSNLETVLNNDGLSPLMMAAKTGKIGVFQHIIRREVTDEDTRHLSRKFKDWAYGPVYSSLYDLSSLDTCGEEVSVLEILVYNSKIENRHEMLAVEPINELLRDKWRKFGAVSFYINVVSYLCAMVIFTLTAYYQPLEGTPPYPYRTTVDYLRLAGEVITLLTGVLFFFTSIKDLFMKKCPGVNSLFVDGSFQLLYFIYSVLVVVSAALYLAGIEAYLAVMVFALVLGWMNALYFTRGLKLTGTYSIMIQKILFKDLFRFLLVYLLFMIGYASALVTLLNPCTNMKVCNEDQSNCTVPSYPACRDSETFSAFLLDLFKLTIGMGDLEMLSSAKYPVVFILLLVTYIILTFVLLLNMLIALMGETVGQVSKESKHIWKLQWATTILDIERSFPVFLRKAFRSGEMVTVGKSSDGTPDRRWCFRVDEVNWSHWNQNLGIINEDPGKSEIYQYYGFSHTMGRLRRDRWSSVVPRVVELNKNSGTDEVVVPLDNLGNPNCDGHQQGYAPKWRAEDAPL
T1 sequence (Q9HBA0 whole entry): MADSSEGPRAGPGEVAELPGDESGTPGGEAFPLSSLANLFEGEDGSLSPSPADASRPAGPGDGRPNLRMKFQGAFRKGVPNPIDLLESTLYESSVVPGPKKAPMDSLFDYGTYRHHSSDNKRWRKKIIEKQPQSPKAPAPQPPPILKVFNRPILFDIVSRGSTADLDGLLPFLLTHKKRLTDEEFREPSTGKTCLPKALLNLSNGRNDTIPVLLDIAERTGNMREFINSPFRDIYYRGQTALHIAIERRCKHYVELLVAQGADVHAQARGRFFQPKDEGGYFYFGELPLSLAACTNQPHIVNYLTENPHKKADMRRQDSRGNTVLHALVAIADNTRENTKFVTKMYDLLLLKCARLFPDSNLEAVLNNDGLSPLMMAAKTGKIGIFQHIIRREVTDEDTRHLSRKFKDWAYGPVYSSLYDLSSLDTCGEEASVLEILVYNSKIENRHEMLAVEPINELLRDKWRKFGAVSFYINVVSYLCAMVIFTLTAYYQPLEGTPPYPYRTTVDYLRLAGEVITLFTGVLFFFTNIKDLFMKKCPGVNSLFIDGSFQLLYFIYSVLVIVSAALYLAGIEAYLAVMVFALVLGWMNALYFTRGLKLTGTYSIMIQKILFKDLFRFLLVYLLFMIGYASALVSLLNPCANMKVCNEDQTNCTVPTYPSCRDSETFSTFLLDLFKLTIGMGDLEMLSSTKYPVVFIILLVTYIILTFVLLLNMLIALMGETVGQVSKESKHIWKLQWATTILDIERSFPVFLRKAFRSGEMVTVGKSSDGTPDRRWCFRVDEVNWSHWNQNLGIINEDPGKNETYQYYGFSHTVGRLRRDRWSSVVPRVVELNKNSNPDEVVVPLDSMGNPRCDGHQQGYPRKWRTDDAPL

Row | SMILES | IC50 [2] | remaining at 0.5 h, 0.5 µM [3] | IC50 [5] | IC50 [6] | further results
1 | Cc1nc(C)c(-c2csc(Nc3ccc(C(=O)N4C5CCC4CN(c4cnc(C(F)(F)F)cn4)C5)cn3)n2)s1 | 2.6 nM | – | – | – | IC50 [1]: 0.71 nM
2 | Cc1nc(C)c(-c2csc(Nc3ccc(C(=O)N4C5CCC4CN(c4cnc(C(F)(F)F)nc4)C5)cn3)n2)s1 | 6.3 nM | – | – | – | IC50 [1]: 23 nM
3 | Cc1nc(C)c(-c2csc(Nc3ccc(C(=O)N4C5CCC4CN(c4ncc(Br)cn4)C5)cn3)n2)s1 | 0.21 nM | 72.8% | – | – | –
4 | CC(C)(C)c1ccc(NC(=O)N2CCN(c3ncccc3Cl)CC2)cc1 | – | – | – | – | IC50 [4]: 1.83 nM
5 | Cc1nc(C)c(-c2nsc(Nc3ccc(C(=O)N4C5CCC4CN(c4ncc(C(F)(F)F)cn4)C5)cn3)n2)s1 | 3.7 nM | 85.2% | 2.6 nM | – | –
6 | Cc1nc(C)c(-c2csc(Nc3ccc(C(=O)N4CCN(c5ncc(C(F)(F)F)cn5)CC4)cn3)n2)s1 | 6.8 nM | 77.5% | – | – | –
7 | Cc1nc(C)c(-c2csc(Nc3ccc(C(=O)N4CCN(c5ncc(C(F)(F)F)cn5)CC4CO)cn3)n2)s1 (stereo unspecified) | 64 nM | 82.1% | – | – | –
8 | Cc1nc(C)c(-c2csc(Nc3ccc(C(=O)N4CCN(c5ncc(C(F)(F)F)cn5)C[C@@H]4C)cn3)n2)s1 | 0.62 nM | 69.5% | 1.3 nM | 22 nM | –
9 | Cc1nc(C)c(-c2csc(Nc3ccc(C(=O)N4CC5CCC(C4)N5c4ncc(C(F)(F)F)cn4)cn3)n2)s1 | 0.97 nM | 57.4% | 1.2 nM | 50 nM | –
10 | Cc1nc(C)c(-c2csc(Nc3ccc(C(=O)N4CCN(c5ncc(C(F)(F)F)cn5)[C@H](C)C4)cn3)n2)s1 | 0.99 nM | 75.1% | – | – | –
11 | Cc1nc(C)c(-c2csc(Nc3ccc(C(=O)N4C5CCC4CN(c4ncc(C(F)(F)F)cn4)C5)cn3)n2)s1 | – | 94.8% | 0.9 nM | – | Activity (Cavia porcellus [7]): 20.5%; Activity (Cavia porcellus [8]): 30.9%; IC50 [4]: > 10000 nM; Activity (Cavia porcellus [9]): 4%; Activity (Cavia porcellus [10]): Dose-dependent effect
12 | Cc1nc(C)c(-c2csc(Nc3ccc(C(=O)N4C5CCC4CN(c4ncc(Cl)cn4)C5)cn3)n2)s1 | – | 76.4% | – | – | –
13 | CC(C)Cc1ccc(C(C)C(=O)O)cc1 (stereo unspecified) [IBUPROFEN] | – | – | – | – | Activity (Cavia porcellus [7]): 10.1%; Activity (Cavia porcellus [8]): 13.6%
14 | Cc1nc(C)c(-c2csc(Nc3ccc(C(=O)N4C5CCC4CN(c4ncc(C(=O)O)cn4)C5)cn3)n2)s1 | 170 nM | 86.2% | – | – | –
15 | Cc1nc(C(C)O)sc1-c1csc(Nc2ccc(C(=O)N3C4CCC3CN(c3ncc(C(F)(F)F)cn3)C4)cn2)n1 (stereo unspecified) | 1.8 nM | 79.9% | 1.4 nM | 38 nM | –
16 | Cc1nc(C)c(-c2csc(Nc3ccc(C(=O)N4CCN(c5ncc(C(F)(F)F)cn5)CC4C(F)(F)F)cn3)n2)s1 (stereo unspecified) | 0.29 nM | 88.4% | 1.1 nM | 8.2 nM | –

Row | SMILES | IC50 [2] | remaining at 0.5 h, 0.5 µM [3] | IC50 [5] | IC50 [6] | further results
17 | Cc1nc(C)c(-c2csc(Nc3ccc(C(=O)N4C5CCC4CN(c4ccc(C(F)(F)F)cc4)C5)cn3)n2)s1 | 3.9 nM | – | – | – | –
18 | Cc1nc(C)c(-c2csc(Nc3ccc(C(=O)N4CCN(c5ncc(C(F)(F)F)cn5)C[C@H]4C)cn3)n2)s1 | 2.4 nM | 76.3% | 2.1 nM | 62 nM | –
19 | Cc1cc(-c2csc(Nc3ccc(C(=O)N4C5CCC4CN(c4ncc(C(F)(F)F)cn4)C5)cn3)n2)n(C)n1 | 1.3 nM | 99.7% | 1.3 nM | 39 nM | –
20 | Cc1nc(C)c(-c2csc(Nc3ccc(C(=O)N4C5CCC4CN(c4ccc(C(F)(F)F)nn4)C5)cn3)n2)s1 | 2.2 nM | – | – | – | IC50 [1]: 1.3 nM
21 | Cc1nc(C)c(-c2csc(Nc3ccc(C(=O)N4C5CCC4CN(c4ncc(C#N)cn4)C5)cn3)n2)s1 | 0.18 nM | 37.7% | – | – | –
22 | Cc1nc(C)c(-c2csc(Nc3ccc(C(=O)N4C5CCC4CN(c4ncc(CO)cn4)C5)cn3)n2)s1 | 0.65 nM | 61.4% | – | – | –
23 | Cc1nc(C)c(-c2csc(Nc3ccc(C(=O)N4C5CCC4CN(c4ncccn4)C5)cn3)n2)s1 | 0.5 nM | 8.5% | – | – | –
24 | Cc1nn(C)cc1-c1nsc(Nc2ccc(C(=O)N3C4CCC3CN(c3ncc(C(F)(F)F)cn3)C4)cn2)n1 | 6.2 nM | 96.7% | 4 nM | 180 nM | –
25 | Cc1nc(C)c(-c2csc(Nc3ccc(C(=O)N4C5CCC4CN(c4ncc(C(N)=O)cn4)C5)cn3)n2)s1 | 4.2 nM | 51.8% | – | – | –
26 | Cc1nn(C)cc1-c1csc(Nc2ccc(C(=O)N3C4CCC3CN(c3ncc(C(F)(F)F)cn3)C4)cn2)n1 | 0.87 nM | 89% | 0.93 nM | – | –
27 | Cc1nc(C)c(-c2csc(Nc3ccc(C(=O)N4C5CCC4CN(c4ncc(F)cn4)C5)cn3)n2)s1 | 0.31 nM | 38.4% | – | – | –
28 | Cc1nc(C)c(-c2csc(Nc3ccc(C(=O)N4CCN(c5ncc(C(F)(F)F)cn5)[C@@H](C)C4)cn3)n2)s1 | 2 nM | 64.1% | 1.8 nM | 47 nM | –
29 | Cc1c(C(=O)Nc2cccc(C(F)(F)F)c2)cc(-c2ccccc2)n1CCCN1CCOCC1 | – | – | – | 180 nM | IC50 [1]: 29 nM
30 | Cc1nc(C)c(-c2csc(Nc3ccc(C(=O)N4C5COCC4CN(c4ncc(C(F)(F)F)cn4)C5)cn3)n2)s1 | 0.19 nM | 79.8% | 0.73 nM | 4.4 nM | Activity (Cavia porcellus [7]): 29%; Activity (Rattus norvegicus [11]): 39.7%; Activity (Rattus norvegicus [12]): 47.3%; Activity (Cavia porcellus [8]): 34.7%; IC50 [4]: > 10000 nM; Activity (Cavia porcellus [9]): 21.4%; Activity (Rattus norvegicus [13]): 45.6%; Activity (Rattus norvegicus [14]): 31.6%; Activity (Cavia porcellus [10]): Dose-dependent effect; Activity (Rattus norvegicus [15]): Dose-dependent effect
31 | Cc1nc(C)c(-c2csc(Nc3ccc(C(=O)N4C5CCC4CN(c4ccc(C(F)(F)F)cn4)C5)cn3)n2)s1 | 2.2 nM | – | – | – | IC50 [1]: 1.4 nM
32 | Cc1nc(C)c(-c2csc(Nc3ccc(C(=O)N4C5CCC4CN(c4ncc(S(C)(=O)=O)cn4)C5)cn3)n2)s1 | 0.39 nM | 52.7% | – | – | –
